Reference: ChEMBL document CHEMBL4765399, “Design, synthesis, and biological evaluation of 5-((8-methoxy-2-methylquinolin-4-yl)amino)-1H-indole-2-carbohydrazide derivatives as novel Nur77 modulators” (Eur J Med Chem, 2020)
Calls of active or inactive are those of the source. The calls are words filed in the database; no cut-off is given here.

Legend:
HepG2 [1] = assay: Induction of apoptosis in human HepG2 cells transfected with shRNA assessed as late apoptotic cells at 2 uM incubated for 12 hrs by Annexin V-FITC/PI staining based flow cytometry (reference value: 2.18%); format: functional
HepG2 [2] = assay: Induction of apoptosis in human HepG2 cells transfected with shRNA assessed as early apoptotic cells at 2 uM incubated for 12 hrs by Annexin V-FITC/PI staining based flow cytometry (reference value: 5.09%); format: functional
HepG2 [3] = assay: Antitumor activity against human HepG2 cells xenografted in BALB/c mouse assessed as induction of ER stress by measuring increase in bip level in tumor tissue at 10 to 20 mg/kg/day, ip administered for 15 days by immunohistochemical analysis; format: functional, organism-based; conditions: dose 10-20 mg/kg/day, time 15.0 day
Summary of the method: (§1)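 HepG2 cells (5×10^6) injected subcutaneously into flanks of 4-week-old male Balb/c nude mice. At about 100 mm³, 15 mice were randomized to vehicle, 10 or 20 mg/kg i.p. once daily for 15 days. Tumors were then excised for immunostaining of paraffin sections (5 μm) or for western blot.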

HepG2 [4] = assay: Induction of apoptosis in human HepG2 cells assessed as cleaved caspase-3 expression at 2 uM pretreated with autophagy inhibitor, 3-methyladenine for 2 hrs followed by incubation with compound for 12 hrs by Western blot analysis; format: functional, cell-based
Summary of the method: (§2)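 HepG2 cells grown to confluence were pretreated 2 h with 2 mM 3-MA (autophagy inhibitor) or 2 mM 4-PBA (ER stress inhibitor), then exposed to compound for 12 h. Proteins (40–80 µg, RIPA lysate) were resolved by SDS-PAGE and blotted for PARP, cleaved caspase-3/-9, Bcl-2 and Bax, with chemiluminescent detection.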

[5] = biological target: T1, Nuclear receptor subfamily 4immunitygroup A member 1 (Homo sapiens, UniProt P22736); assay: Modulation of Nur77 in human HepG2 cells assessed as induction of mitochondrial translocation at 2 uM incubated for 6 hrs by Mito-tracker based confocal microscopy; conditions: Mitochondria, filed as modulator
T1 sequence (P22736 whole entry): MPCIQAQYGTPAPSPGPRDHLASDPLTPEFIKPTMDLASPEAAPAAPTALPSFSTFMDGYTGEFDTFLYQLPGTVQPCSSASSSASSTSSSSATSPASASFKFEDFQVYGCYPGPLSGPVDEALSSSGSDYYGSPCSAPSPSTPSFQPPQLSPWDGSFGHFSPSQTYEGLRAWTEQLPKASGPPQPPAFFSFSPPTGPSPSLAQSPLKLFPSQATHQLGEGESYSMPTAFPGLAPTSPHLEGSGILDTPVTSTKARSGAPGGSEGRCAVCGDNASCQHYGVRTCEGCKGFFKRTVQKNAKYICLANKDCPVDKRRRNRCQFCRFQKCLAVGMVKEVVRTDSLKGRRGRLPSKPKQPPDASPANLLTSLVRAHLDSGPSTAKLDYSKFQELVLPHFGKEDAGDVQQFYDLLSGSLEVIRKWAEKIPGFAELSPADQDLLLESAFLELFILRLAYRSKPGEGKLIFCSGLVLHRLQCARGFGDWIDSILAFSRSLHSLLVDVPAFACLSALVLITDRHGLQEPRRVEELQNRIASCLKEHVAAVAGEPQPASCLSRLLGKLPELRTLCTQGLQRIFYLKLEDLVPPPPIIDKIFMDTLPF
Summary of the method: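 HepG2 cells given 2.0 µM for 6 h, then stained with anti-Nur77 antibody plus Mito-tracker. Cells fixed in 4% paraformaldehyde for 20 min, permeabilized with 0.1% Triton X-100, blocked with 5% BSA. Anti-Nur77 (1:500) for 1 h, then FITC- or Cy3-conjugated anti-rabbit IgG for 1 h. Imaged by confocal microscopy.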

HepG2 [6] = assay: Induction of apoptosis in human HepG2 cells assessed as cleaved PARP expression at 2 uM pretreated with autophagy inhibitor, 3-methyladenine for 2 hrs followed by incubation with compound for 12 hrs by Western blot analysis; format: functional, cell-based; summary of the method: as §2
SMMC-7721 [7] = assay: Upregulation of Nur77 expression in human SMMC-7721 cells incubated for 6 hrs by Western blot analysis; format: functional, cell-based; conditions: dose 0.5-2 µM
Summary of the method: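 HepG2, QGY-7703 and SMMC-7721 cells treated with the indicated concentrations for 6 h. HepG2 also given 2.0 µM over a time course. Lysis in RIPA with protease and phosphatase inhibitors; 40-80 µg protein by SDS-PAGE, nitrocellulose transfer. Membranes blocked with 5% milk, primary antibody overnight, HRP secondary, chemiluminescence. GAPDH as loading control.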

[8] = biological target: T1, Nuclear receptor subfamily 4immunitygroup A member 1; assay: Modulation of Nur77 in human HepG2 cells assessed as induction of nuclear […] pretreated with nuclear export inhibitor, LMB followed by incubation with compound for 12 hrs by fluorescence microscopic analysis; format: cell-based
HepG2 [9] = assay: Induction of apoptosis in human HepG2 cells transfected with shRNA assessed as live cells at 2 uM incubated for 12 hrs by Annexin V-FITC/PI staining based flow cytometry (reference value: 92.6%); format: functional
SMMC-7721 [10] = assay: Induction of endoplasmic reticulum stress in human SMMC-7721 cells assessed as increase in bip protein expression incubated for 12 hrs by Western blot analysis; format: functional, cell-based; conditions: dose 0.5-2 µM
Summary of the method: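 HepG2, QGY-7703 and SMMC-7721 treated with graded concentrations for 12 h. Lysed in RIPA with inhibitors; 40-80 µg protein separated by SDS-PAGE, blotted to nitrocellulose, blocked 1 h in 5% milk, primary antibodies overnight (LC3, Beclin1, Bip, CHOP, TRB3), HRP secondaries, chemiluminescence.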

HepG2 [11] = assay: Induction of endoplasmic reticulum stress in human HepG2 cells assessed as increase in TRB3 expression at 2 uM measured after 1 to 4 hrs by Western blot analysis; format: functional, cell-based; conditions: time 1-4 hrs
Summary of the method: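 HepG2 exposed to 2.0 µM over a time course; Nur77, Bip, p-EIF2a, TRB3 and LC3 levels followed by Western blot of RIPA lysates.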

HepG2 [12] = assay: Antitumor activity against human HepG2 cells xenografted in BALB/c mouse assessed as induction of autophagy by measuring increase in LC3-II level in tumor tissue at 10 to 20 mg/kg/day, ip administered for 15 days by western blot analysis; format: functional, organism-based; conditions: dose 10-20 mg/kg/day, time 15.0 day; summary of the method: as §1
[13] = biological target: T1, Nuclear receptor subfamily 4immunitygroup A member 1; assay: Modulation of Nur77 in human HepG2 cells assessed as induction of Nur77 translocation into cytoplasm from nucleus by measuring increase in protein expression in cytoplasm at 2 uM by western blot analysis; format: subcellular; conditions: filed as modulator, time 1-8 hrs, TDE = time-dependent effect
Summary of the method: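 HepG2 given 2.0 µM for set times; cells swollen 10 min on ice in HEPES/NaCl/EDTA/CaCl2/MgCl2 buffer, 0.1% NP40 added, spun 15000 rpm 3 min at 4 °C giving cytoplasmic supernatant; pellet extracted in RIPA. Fractions blotted for Nur77, with PARP (nuclear) and tubulin (cytoplasmic) as loading controls.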

HepG2 [14] = assay: Induction of morphological changes in human HepG2 cells assessed as vesicles accumulation at 1 to 2 uM incubated for 6 to 12 hrs by phase contrast microscopic analysis; format: functional, cell-based; conditions: dose 1-2 µM, time 6-12 hrs
Summary of the method: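 HepG2 cells given graded concentrations; morphology monitored at set time points by phase-contrast optical microscopy.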

HepG2 [15] = assay: Antitumor activity against human HepG2 cells xenografted in BALB/c mouse assessed as tumor growth inhibition at 20 mg/kg/day, ip administered for 15 days; format: functional; conditions: 360 h, time 15 day
Summary of the method: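 Subcutaneous flank xenograft of 5×10^6 HepG2 cells in 4-week-old male Balb/c nude mice. At about 100 mm³, 15 mice were randomized into three groups: vehicle, 10 or 20 mg/kg i.p. daily for 15 days. Tumor size was measured every day, and tumors were excised and weighed at the end.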

HepG2 [16] = assay: Disruption of mitochondrial membrane potential in human HepG2 cells transfected with shNur77 assessed as green fluorescence intensity at 2 uM incubated for 12 hrs by JC-1 staining based flow cytometry (reference value: 44890 units); format: functional
HepG2 [17] = assay: Antitumor activity against human HepG2 cells xenografted in BALB/c mouse assessed as induction of ER stress by measuring increase in CHOP level in tumor tissue at 10 to 20 mg/kg/day, ip administered for 15 days by western blot analysis; format: functional, organism-based; conditions: dose 10-20 mg/kg/day, time 15.0 day; summary of the method: as §1
HepG2 [18] = assay: Induction of autophagy in human HepG2 cells assessed as p62 degradation by western blot analysis; format: functional, cell-based
SMMC-7721 [19] = assay: Antiproliferative activity against human SMMC-7721 cells assessed as reduction in cell viability incubated for 48 hrs by MTT assay; format: functional, cell-based; conditions: SMMC-7721, 48 h
Summary of the method: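 MTT assay after 48 h exposure at six concentrations, range chosen by cytotoxicity. Inhibition = (ODcontrol − ODtest)/ODcontrol × 100%; IC50 is the concentration halving OD versus untreated cells. Means ± SD of three independent determinations. HepG2 and SMMC-7721 grown in DMEM, QGY-7703 and LO2 in RPMI 1640, with 10% FBS at 37 °C.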

COc1cccc2c(Nc3ccc4[nH]c(C(=O)N/N=C/c5ccc(SC)cc5)cc4c3)cc(C)nc12
Activity (HepG2 [1]): 23%
Activity (HepG2 [2]): 16.2%
Activity (HepG2 [3]): Active
Activity (HepG2 [4]): inactive
Activity [5]: Active
Activity (HepG2 [6]): inactive
Activity (SMMC-7721 [7]): Dose-dependent effect
Activity [8]: inactive
Activity (HepG2 [9]): 59.8%
Activity (SMMC-7721 [10]): Dose-dependent effect
Activity (HepG2 [11]): Active
Activity (HepG2 [12]): Active
Activity [13]: Tde
Activity (HepG2 [14]): Active
inhibition in vivo at 20 mg/kg/day (HepG2 [15]): 62.4%
Activity (HepG2 [16]): 52452 U
Activity (HepG2 [17]): Active
Activity (HepG2 [18]): inactive
IC50 (SMMC-7721 [19]): 1.4 µM
